Source: ChEMBL document CHEMBL1157559, “Synthesis and biological evaluation of novel pyrazolyl-2,4-thiazolidinediones as anti-inflammatory and neuroprotective agents” (Bioorg Med Chem, 2010)
Active and inactive are the calls of the source. No cut-off for these calls is given here.

How the values were obtained:
THP-1 = assay: Inhibition of MCP1 release in human THP1 cells after 24 hrs by ELISA; assay type: functional, cell-based
Procedure, shortened: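 THP-1 cells pretreated 15 min with compound, then stimulated with LPS 0.5 µg/mL plus IFN-γ 150 U/mL. After 24 h, MCP-1 (ng/mL) measured in cell-free medium by ELISA.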

[1] = Acute toxicity in po dosed Swiss albino mouse after 24 hrs; assay type: organism-based; conditions: in vivo, read-out: ALD50
Procedure, shortened: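 Four groups of five Swiss albino mice (20–30 g), fasted 24 h beforehand, given compounds orally at graded doses of 0–300 mg/kg. Mortality recorded at each dose level after 24 h to estimate the acute lethal dose (ALD50).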

Rattus norvegicus [2] = assay: Antiinflammatory activity in Wistar albino rat acute inflammatory model assessed as inhibition of formalin-induced paw edema at 20 mg/kg, po administered 1 hr before formalin challenge measured after 2 hrs by plethysmometer relative to control; assay type: functional; parameters: scale not given: the % may be the effect or the level left
Procedure, shortened: (§1)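 Male Wistar rats, 180–200 g, groups of five. Test compound 20 mg/kg po; 1 h later 0.1 mL 2% formalin injected subplantar into left hind paw under light ether anesthesia. Paw volume by water plethysmometer at 0 and 1, 2, 3, 4 h after formalin. % inhibition = (Vt−V0)control minus (Vt−V0)treated, divided by (Vt−V0)control ×100. Mean ± SEM, ANOVA with Student–Newman–Keuls.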

SH-SY5Y = assay: Antineurotoxicity in human SH-SY5Y cells assessed as inhibition human THP1 cell supernatant-induced cytotoxicity compound pretreated 24 to 48 hrs to THP1 cells measured after 72 hrs of supernatant addition; assay type: functional, cell-based
Procedure, shortened: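 THP-1 cells in DMEM-F12 with 5% FBS, pretreated 15 min with compound or DMSO, then stimulated with LPS 0.5 µg/mL plus IFN-γ 150 U/mL for 24 or 48 h. Cell-free supernatant transferred to SH-SY5Y cells plated 24 h earlier. After 72 h, viability by LDH release and MTT. IC50 from curves of at least three independent experiments.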

[3] = target: T1, Prostaglandin G/H synthase 1 (Ovis aries) (UniProt P05979); assay: Inhibition of ovine COX1 at 10 uM
T1 sequence (whole entry): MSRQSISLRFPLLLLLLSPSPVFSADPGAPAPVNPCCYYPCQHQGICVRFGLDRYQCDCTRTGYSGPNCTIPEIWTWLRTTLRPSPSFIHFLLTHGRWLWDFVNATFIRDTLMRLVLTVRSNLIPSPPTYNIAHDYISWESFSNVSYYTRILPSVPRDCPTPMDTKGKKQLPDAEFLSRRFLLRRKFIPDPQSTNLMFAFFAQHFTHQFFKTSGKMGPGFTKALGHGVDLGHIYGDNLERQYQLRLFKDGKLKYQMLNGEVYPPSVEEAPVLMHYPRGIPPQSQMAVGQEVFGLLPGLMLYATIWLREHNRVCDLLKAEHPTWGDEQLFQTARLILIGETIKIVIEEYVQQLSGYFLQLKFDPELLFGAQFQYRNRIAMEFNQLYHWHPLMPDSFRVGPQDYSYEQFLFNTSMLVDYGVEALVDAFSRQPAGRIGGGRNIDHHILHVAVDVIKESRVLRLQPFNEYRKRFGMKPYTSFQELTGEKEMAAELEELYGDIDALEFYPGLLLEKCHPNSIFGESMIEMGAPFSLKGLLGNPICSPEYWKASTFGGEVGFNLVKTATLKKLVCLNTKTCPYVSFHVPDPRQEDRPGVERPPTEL
Procedure, shortened: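 Kit assay with ovine COX-1, run per manufacturer's protocol. Read-out was percent inhibition of prostaglandin production, with compound at 10 µM and three experiments.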

Rattus norvegicus [4] = assay: Antiinflammatory activity in Wistar albino rat acute inflammatory model assessed as inhibition of formalin-induced paw edema at 20 mg/kg, po administered 1 hr before formalin challenge measured after 3 hrs by plethysmometer relative to control; assay type: functional; parameters: scale not given: the % may be the effect or the level left; procedure, shortened: as §1

For `O=C1NC(=O)/C(=C/c2cn(-c3ccc([N+](=O)[O-])cc3)nc2-c2ccc(Cl)cc2)S1`, the inhibition (THP-1) was “inactive”, the LD50 at 24 h [1] was greater than 300 mg/kg and the Activity (Rattus norvegicus [2]) was 46%. It also gave an IC50 (SH-SY5Y) of 2000 nM, an inhibition [3] of 28.4% and an Activity (Rattus norvegicus [4]) of 68%.
